For orientation: pEC50 means −log10 of the EC50, conventionally taken in molar units.

The record followed here is ChEMBL document CHEMBL1139922, “Discovery and structure-activity relationship studies of indole derivatives as liver X receptor (LXR) agonists” (Bioorg Med Chem Lett, 2007).

The test system of test [1] is HepG2. Description: Ratio of induction of lipogenesis in HepG2 cells at 10 uM to control after 24 hrs. The test is classed as functional, Homo sapiens.
Test [2] relates to THP-1. Kind of test: Induction of cholesterol efflux in THP1 cells after 18 hrs. The test is classed as functional, cell-based. As to conditions: Homo sapiens, THP-1, 18 h.
Test [3] relates to THP-1. Description: Ratio of induction of cholesterol efflux in THP1 cells at 10 uM to control after 18 hrs. It is filed as functional, Homo sapiens.
The target of test [4] is T1, Oxysterols receptor LXR-alpha (Homo sapiens, UniProt Q13133).
T1 sequence (Q13133 whole entry): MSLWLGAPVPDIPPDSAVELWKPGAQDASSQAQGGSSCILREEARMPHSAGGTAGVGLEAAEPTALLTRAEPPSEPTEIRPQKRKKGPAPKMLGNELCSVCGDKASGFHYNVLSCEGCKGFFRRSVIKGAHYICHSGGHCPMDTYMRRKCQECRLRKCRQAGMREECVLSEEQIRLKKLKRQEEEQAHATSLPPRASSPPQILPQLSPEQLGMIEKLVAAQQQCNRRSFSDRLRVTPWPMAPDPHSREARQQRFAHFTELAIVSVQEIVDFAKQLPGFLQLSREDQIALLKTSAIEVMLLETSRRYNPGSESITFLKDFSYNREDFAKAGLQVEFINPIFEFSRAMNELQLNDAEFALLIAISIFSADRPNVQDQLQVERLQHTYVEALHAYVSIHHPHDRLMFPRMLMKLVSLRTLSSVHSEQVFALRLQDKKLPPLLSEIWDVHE
Description: Agonist activity at LXRalpha LBD by HTRF cofactor peptide recruitment assay. The test is classed as functional.

Test [5] deals with THP-1. Kind of test: Ratio of induction of ABCA1 gene expression in THP1 cells at 10 uM to control. The test is classed as functional, Homo sapiens.
Test [6] relates to HepG2 (Homo sapiens). Kind of test: Ratio of induction of SREBP1c gene expression in HepG2 cells at 10 uM to control.
The target of test [7] is T2, Oxysterols receptor LXR-beta (Homo sapiens, UniProt P55055).
T2 sequence (P55055 whole entry): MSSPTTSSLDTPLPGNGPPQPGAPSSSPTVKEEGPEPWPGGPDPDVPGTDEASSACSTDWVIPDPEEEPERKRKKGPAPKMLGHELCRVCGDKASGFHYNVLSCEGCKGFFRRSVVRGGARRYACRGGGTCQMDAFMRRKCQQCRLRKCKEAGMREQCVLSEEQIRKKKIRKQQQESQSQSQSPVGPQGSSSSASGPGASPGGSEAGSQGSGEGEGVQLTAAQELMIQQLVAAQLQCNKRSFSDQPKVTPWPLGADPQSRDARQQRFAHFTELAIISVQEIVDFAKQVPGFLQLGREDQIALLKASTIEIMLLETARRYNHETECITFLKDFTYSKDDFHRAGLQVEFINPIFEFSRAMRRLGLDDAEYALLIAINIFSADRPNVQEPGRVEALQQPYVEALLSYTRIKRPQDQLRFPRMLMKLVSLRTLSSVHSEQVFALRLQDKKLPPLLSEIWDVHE
Description: Activation of LXRbeta co-transfected in COS7 cells with RXRalpha by reporter transactivation assay. It is filed as functional, cell-based, COS-7. A digest of the protocol:
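Cells exposed to vehicle or compound for 16 h; LXR reporter activation read as luciferase activity in cell lysate. EC50 derived from means of quadruplicate samples, single experiment.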

In test [8] the target is T2, Oxysterols receptor LXR-beta. Kind of test: Agonist activity at LXRbeta LBD by HTRF cofactor peptide recruitment assay. It is filed as functional. A general note: In TR-FRET formats the signal depends on donor and acceptor labels being close together.

pEC50: −log10 of the molar value. Bounds are passed on as bounds.

In the case of `CC(C)(C)OC(=O)n1c(-c2ccc3c(c2)CC(NS(=O)(=O)c2ccc(-c4ccon4)s2)C3)cc2ccccc21` (stereo not given), the Ratio is reported as 1.2 in test [1], 1.7 in test [3], 7.5 in test [5] and 2.1 in test [6]. Also, the pEC50 is 6.23 in test [2], under 4.52 in test [4], 6.47 in test [7] and 6.17 in test [8].

On to `CC(C)(C)OC(=O)n1c(-c2ccc3c(c2)CC(NS(=O)(=O)c2c(F)cccc2F)C3)cc2ccccc21` (stereo not given), for which the Ratio was 3.2 in test [1], 1.7 in test [3], 7.5 in test [5] and 3 in test [6]. The pEC50 in test [2] was 6.68; in test [4], 6.24; in test [7], 7.28; in test [8], 7.05.

Take `CC(C)(C)OC(=O)n1c(-c2ccc3c(c2)CC(NS(=O)(=O)c2ccc(F)cc2)C3)cc2ccccc21` (stereo not given): the Ratio stood at 2 in test [1], 1.7 in test [3], 11.4 in test [5] and 2 in test [6]. The pEC50 was 6.24 in test [2], 5.37 in test [4], 6.92 in test [7] and 6.34 in test [8].

As for `CC(C)(C)OC(=O)n1c(-c2ccc3c(c2)CC(NS(=O)(=O)c2cccs2)C3)cc2ccccc21` (stereo not given), the Ratio in test [1] was determined as 1.7; in test [3], 1.5; in test [5] it was 7.3; in test [6], 2.9. Moreover, the negative-log EC50 (pEC50) in test [2] was 6.24; in test [4], 6.27; in test [7], 6.44; in test [8] it was 6.96.

For the compound `CC(C)(C)OC(=O)n1c(-c2ccc3c(c2)CC(NS(=O)(=O)c2ccccc2)C3)cc2ccccc21` (stereo not given), the Ratio amounted to 3.1 in test [1], 1.6 in test [3], 8.4 in test [5] and 3.1 in test [6]. Moreover, the pEC50 in test [2] was 6.17; in test [4] it was 5.82; in test [7] it was 7.19; in test [8], 6.72.
